The values that follow come from ChEMBL document CHEMBL1149114, “Countering cooperative effects in protease inhibitors using constrained beta-strand-mimicking templates in focused combinatorial libraries” (J Med Chem, 2004).

Structures are written as SMILES.

As a reminder, the Ki is a dissociation constant, usually derived from enzyme kinetics or from competition with a known ligand. A low value points to higher affinity.

One test deals with T1, Human immunodeficiency virus type 1 protease (Human immunodeficiency virus 1, UniProt Q72874). Put plainly: (§1) Tested for inhibition of synthetic HIV-1 protease by using fluorometric assay. In short, it runs like this:
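Synthetic HIV-1 PR (SF2 isolate; C67B, C95B, Q7K, L33I mutations, B = L-α-aminobutyric acid) solubilized in 6 M Gu·HCl, refolded 60 min in phosphate pH 7.0/glycerol/BSA buffer. Continuous fluorimetric assay with 50 μM Abz-Thr-Ile-Nle-Phe(p-NO2)-Gln-Arg-NH2 in MES pH 6.5, 100 mM NaCl, 10% glycerol, I = 0.1 M, 37 °C, varying inhibitor. Ki from Dixon or Henderson plots; Km from Hanes plot.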
Consider `CC(C)CCN(C[C@@H](O)[C@@H]1Cc2ccc(cc2)OCCCCC(=O)N[C@@H](C(C)C)C(=O)N1)S(=O)(=O)c1ccccc1`, for which the Ki stood at 0.4 nM.

Compound `CC[C@@H](C)[C@@H]1NC(=O)[C@@H](NC[C@@H](O)[C@H](Cc2ccccc2)NC(=O)[C@@H](NC(=O)[C@H](CC(C)C)NC(C)=O)C(C)C)Cc2ccc(cc2)OCCCNC1=O` had a Ki of 0.6 nM.

Turning to `CC[C@H](C)[C@H](NC(=O)[C@@H](NC(=O)[C@@H]1CCCN1)C(C)C)C(=O)NCC(O)C1Cc2ccc(cc2)OCCCC(=O)NC(CC(N)=O)C(=O)N1` (stereo not given in full), the Ki is 12 nM.

`CC[C@@H](C)[C@@H]1NC(=O)[C@@H](NC[C@H](Cc2ccccc2)NC(=O)OC(C)(C)C)Cc2ccc(cc2)OCCCNC1=O` registered a Ki of 44 nM.

Compound `CC[C@@H](C)[C@@H]1NC(=O)[C@@H](NC[C@@H](O)[C@@H]2Cc3ccc(cc3)OCCCCC(=O)N[C@@H](C(C)C)C(=O)N2)Cc2ccc(cc2)OCCCNC1=O` returned a Ki of 5 nM.

`CC[C@@H](C)[C@@H]1NC(=O)[C@@H](NC[C@@H](O)[C@H](Cc2ccccc2)NC(=O)OC(C)(C)C)Cc2ccc(cc2)OCCCNC1=O` yielded a Ki of 4 nM.

Regarding `CC(C)(C)N(CC(O)C1Cc2ccc(cc2)OCCCC(=O)NC(CC(N)=O)C(=O)N1)C(=O)C1CCCCN1` (stereo not given), the inhibitory constant (Ki) stood at 12 nM.

Regarding `CC[C@@H](C)[C@@H]1NC(=O)[C@@H](NC[C@@H](O)[C@H](Cc2ccccc2)NC(=O)[C@H](C(C)C)N2CCCC2=O)Cc2ccc(cc2)OCCCNC1=O`, the inhibition constant Ki turned out to be 1 nM.

On to `CC[C@@H](C)[C@@H]1NC(=O)[C@@H](NC[C@@H](O)[C@H](Cc2ccccc2)NC(=O)c2cccc(C)c2)Cc2ccc(cc2)OCCCNC1=O`, for which the Ki came out at 15 nM. Against the preceding compound, the Ki is about 15-fold higher.

With `CC(C)CCN(C[C@@H](O)[C@@H]1Cc2ccc(cc2)OCCCCCC(=O)N[C@@H](C(C)C)C(=O)N1)S(=O)(=O)c1ccccc1`, affinity was put at a Ki of 1.6 nM.

Compound `CC(C)CCN(C[C@@H](O)[C@@H]1Cc2ccc(cc2)OCCCC(=O)N[C@@H](C(N)=O)C(=O)N1)S(=O)(=O)c1ccccc1` yielded a Ki of 1 nM.

The compound `CC[C@@H](C)[C@@H]1NC(=O)[C@@H](NC[C@@H](O)[C@H](Cc2ccccc2)NC(=O)OC2CCOC2)Cc2ccc(cc2)OCCCNC1=O` (stereo not given in full) returned a Ki of 4 nM.

The next test addresses T1, Human immunodeficiency virus type 1 protease. Described as §1.
`CC(C)CCN(C[C@@H](O)[C@@H]1Cc2ccc(cc2)OCCCCCC(=O)N[C@@H](C(C)C)C(=O)N1)NC(=O)NC1CCCCC1` displayed a Ki of 207 nM.

As to `CCC(C)N(C[C@@H](O)[C@@H]1Cc2ccc(cc2)OCCCCCC(=O)N[C@@H](C(C)C)C(=O)N1)S(=O)(=O)c1ccc(N)cc1` (stereo not given in full), the affinity corresponds to a Ki of 2 nM.

`CC(C)CCN(C[C@@H](O)[C@@H]1Cc2ccc(cc2)OCCCCCC(=O)N[C@@H](C(C)C)C(=O)N1)S(=O)(=O)c1ccc2ccccc2c1`: the Ki was determined as 1 nM.

Take `CC(C)CCN(C[C@@H](O)[C@@H]1Cc2ccc(cc2)OCCCCCC(=O)N[C@@H](C(C)C)C(=O)N1)S(=O)(=O)c1cccc([N+](=O)[O-])c1`: affinity was put at a Ki of 145 nM.

As to `CC(C)[C@@H]1NC(=O)CCCCCOc2ccc(cc2)C[C@@H]([C@H](O)CN(CCc2ccccc2)S(=O)(=O)c2ccc(N)cc2)NC1=O`, the Ki was determined as 8 nM. Compared with the last compound, the Ki is about 18-fold lower.

`CC(C)[C@@H]1NC(=O)CCCCCOc2ccc(cc2)C[C@@H]([C@H](O)CN(CCCCCC(=O)O)S(=O)(=O)c2ccc(N)cc2)NC1=O` yielded a Ki of 60 nM. This Ki is about 7.5-fold higher than that of the compound before.

Consider `CC(C)[C@@H]1NC(=O)CCCCCOc2ccc(cc2)C[C@@H]([C@H](O)CN(C2CCCC2)S(=O)(=O)c2ccc(N)cc2)NC1=O`, for which the affinity, expressed as Ki, was 3 nM. Against the preceding compound, the Ki is about 20-fold lower.

In the case of `CC(C)CCN(C[C@@H](O)[C@@H]1Cc2ccc(cc2)OCCCCCC(=O)N[C@@H](C(C)C)C(=O)N1)S(=O)(=O)c1cccc2cccnc12`, the Ki is 295 nM.

For the compound `CC(C)CCN(C[C@@H](O)[C@@H]1Cc2ccc(cc2)OCCCCCC(=O)N[C@@H](C(C)C)C(=O)N1)NC(=O)NCc1ccccc1`, the Ki stood at 314 nM.

Regarding `CCCCCCN(C[C@@H](O)[C@@H]1Cc2ccc(cc2)OCCCCCC(=O)N[C@@H](C(C)C)C(=O)N1)S(=O)(=O)c1ccc(N)cc1`, the Ki turned out to be 14 nM.

Compound `CC(=O)Nc1ccc(S(=O)(=O)N(CCC(C)C)C[C@@H](O)[C@@H]2Cc3ccc(cc3)OCCCCCC(=O)N[C@@H](C(C)C)C(=O)N2)cc1` registered a Ki of 10 nM.

In turn, `CC(C)CCN(C[C@@H](O)[C@@H]1Cc2ccc(cc2)OCCCCCC(=O)N[C@@H](C(C)C)C(=O)N1)S(=O)(=O)c1c(C(C)C)cc(C(C)C)cc1C(C)C` came in with a Ki of 4700 nM. Compared with the last compound, the Ki is about 470-fold higher.

On to `COc1ccc(CCN(C[C@@H](O)[C@@H]2Cc3ccc(cc3)OCCCCCC(=O)N[C@@H](C(C)C)C(=O)N2)S(=O)(=O)c2ccc(N)cc2)cc1`, for which the Ki amounted to 3 nM. Compared with the last compound, the Ki is about 1600-fold lower.
